Compounds with a hit are over-represented: about 1.5% of the library has one in this group of screens.
RAD52 anneal inh: RAD52 (human) annealing inhibition; 0.46% of 360,000 active; P43351; recombinant RAD52 DNA annealing, FRET fluorescence; AID 651710; inhibition, % at 18.7 µM;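 active = every replicate showing at least 50% inhibition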
dFosB act-1: activators of mouse delta FosB homodimer; 0.99% of 340,000 active; P13346; activation, % at 25 µM; purified delta FosB, TAMRA-CDK5 oligo fluorescence polarization; percent of positive-control signal above neutral wells; AID 493131;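 active = mean activation above about 17%, with every replicate also reaching it, limit read from the data, passing the limit was not always enough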
AF4-AF9 inh: MLL-AF4/AF9 protein interaction inhibition | AlphaScreen, biotin-AF4 peptide binding to FLAG-AF9 | inhibition, % at 10 µM | 0.47% of 350,000 active | AID 651704;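 active = every replicate reaching a set inhibition limit, whatever the replicate mean, cut at about 25% in these data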
S100A4 inh HTS: blocks human S100A4 binding to myosin IIA peptide | inhibition, % at 10.7 µM | AID 652163 | 0.14% of 360,000 active | S100A4/TAMRA-MyoIIA peptide fluorescence polarization;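 active = mean inhibition of at least 70% across replicates, with every replicate also reaching that level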
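Material: S100A4 monomer protein | Medium: HEPES pH 7.2 with CaCl2, KCl, NaCl, DTT, Triton | Reagent: Labelled myosin peptide probe, 5 nM | Doses: One dose per compound | Times: 5 min incubation before reading | Benchmarks: Neutral control DMSO, positive control TFP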
RAD54 inh: RAD54 (human) branch migration inhibition; AID 602329; Q92698; RAD54 Holliday junction branch migration, FAM/BHQ fluorescence; inhibition, % at 10.4 µM; 0.14% of 360,000 active;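 active = mean normalized replicate activity at least 40 and at least half of replicates scoring 40 or more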;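 note: inhibitors cause a drop in the FAM fluorescence signal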
Target sequence (Q92698 whole entry, looked up): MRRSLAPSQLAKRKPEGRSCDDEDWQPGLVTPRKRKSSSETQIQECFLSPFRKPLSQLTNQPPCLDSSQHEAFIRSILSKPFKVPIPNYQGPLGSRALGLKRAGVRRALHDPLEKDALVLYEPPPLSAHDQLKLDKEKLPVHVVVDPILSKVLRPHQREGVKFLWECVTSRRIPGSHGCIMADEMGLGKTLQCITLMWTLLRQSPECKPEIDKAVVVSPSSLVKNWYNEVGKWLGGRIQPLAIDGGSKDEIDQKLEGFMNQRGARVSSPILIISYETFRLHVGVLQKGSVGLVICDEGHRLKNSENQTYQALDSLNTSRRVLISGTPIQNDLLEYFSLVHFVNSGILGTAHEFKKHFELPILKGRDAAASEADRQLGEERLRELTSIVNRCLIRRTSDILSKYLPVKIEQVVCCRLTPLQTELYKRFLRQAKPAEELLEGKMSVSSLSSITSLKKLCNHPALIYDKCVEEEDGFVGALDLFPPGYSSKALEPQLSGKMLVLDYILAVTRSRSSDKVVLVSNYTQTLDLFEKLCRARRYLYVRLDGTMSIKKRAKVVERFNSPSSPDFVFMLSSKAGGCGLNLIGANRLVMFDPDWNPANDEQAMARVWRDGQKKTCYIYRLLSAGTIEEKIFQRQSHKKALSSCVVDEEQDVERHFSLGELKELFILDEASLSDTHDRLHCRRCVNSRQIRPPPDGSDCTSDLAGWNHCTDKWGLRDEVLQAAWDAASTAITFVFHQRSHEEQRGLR
dFosB act-2: activators of mouse delta FosB homodimer DNA binding. 2,400 tested, under 10 active. shares compounds with dFosB act-1. activation, % at 24.9 µM. AID 588690. purified delta FosB, TAMRA-CDK5 oligo fluorescence polarization; normalised: neutral wells 0, positive control 100;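 active = highest replicate activation at or above 34% and every replicate reaching that threshold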;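 note: higher polarization means more probe DNA bound by delta FosB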
Numbers stand for hits; 0 = inactive; ? = inconclusive; - = no result shown.

SMILES	RAD52 anneal inh	dFosB act-1	AF4-AF9 inh	S100A4 inh HTS	RAD54 inh	dFosB act-2
NC1=NC(=O)/C(=C/c2cccc(F)c2)S1	0	0	0	0	0	-
CO[C@@H]1CN(C)C(=O)c2ccc(NS(=O)(=O)c3ccccc3)cc2OC[C@H](C)N(Cc2nccs2)C[C@H]1C	0	-	0	0	0	-
Cc1cccc2c1-c1sc(C(=O)Nc3cccnc3)cc1CO2	0	31.9	0	0	0	0
CCCn1c(N)c(C(=O)CSc2n[nH]c(-c3ccc(C)cc3)n2)c(=O)[nH]c1=O	0	28	0	0	0	0
CC(C)C[C@H]1CN([C@@H](CC(C)C)CN2CCCC2CN2C(=S)NC[C@@H]2Cc2ccc(O)cc2)C(=S)N1CCc1ccccc1 (stereo partly specified)	0	25.1	0	0	0	0
CCOc1ccc(-n2cc(C(=O)NC(C)C)c3cc(OC)c(OC)cc3c2=O)cc1	-	0	-	-	0	-
O=C(N[C@H]1CC[C@H](CCNC(=O)c2cnccn2)O[C@@H]1CO)c1ccc2c(c1)OCO2	0	-	0	0	0	-
CCc1cccc(NC(=O)CCc2nc3sc4c(c3c(=O)[nH]2)CCCC4)c1	0	0	0	0	-	-
CCC(=O)Nc1ccc2c(c1)OC[C@H](C)N(Cc1cncnc1)C[C@H](C)[C@H](OC)CN(C)C2=O	-	-	0	-	0	-
O=C(Nc1nccs1)c1cc2c(s1)-c1ccccc1OC2	0	36.8	0	0	0	0
CN1CCN(C2Cc3cc(F)ccc3Sc3ccc(Cl)cc32)CC1 (stereo unspecified)	0	0	0	0	0	-
O=C(/C=C/c1ccc(Cl)cc1Cl)c1nc2ccccc2[nH]1	-	40	-	-	0	0
O=C(/C=C/c1cc2c(cc1Br)OCO2)NCc1ccc(F)cc1	-	25	-	-	0	0
N#C/C(=C(/O)COC(=O)c1ccc2c(c1)OCCO2)c1nc2ccccc2[nH]1	-	39.4	-	-	0	0
C[C@H]1CN([C@@H](C)CO)C(=O)c2cc(C3=CCCCC3)cnc2O[C@H]1CN(C)Cc1ccccc1F	0	-	0	0	0	-
O=C(NC1CCC1)[C@@H]1[C@@H](CO)[C@@H]2Cn3c(ccc(-c4ccncc4)c3=O)[C@H]1N2CC1CC1	0	-	0	0	0	-
O=C(Cc1cccc2ccccc12)N/N=C/c1ccc(OC(=O)/C=C/c2ccco2)cc1	-	18.4	-	-	0	0
C[C@H]1CN([C@@H](C)CO)C(=O)Cc2cc(NC(=O)CCC(F)(F)F)ccc2O[C@@H]1CN(C)S(=O)(=O)c1cn(C)cn1	-	-	-	-	0	-
COc1ccc(NC(=O)CCn2c(=S)[nH]c3ccccc3c2=O)cc1OC	0	24	0	0	0	0
CC(C)C[C@H]1CNC(=S)N1C[C@H]1CCCN1C[C@H](Cc1ccc(O)cc1)N1C[C@H](Cc2ccccc2)N(CCc2ccccc2)C1=S	0	-	0	0	0	-
CCCCCC[N+](C)(C)CCSSCC[N+](C)(C)CCCCCC	0	0	0	0	0	-
CCC1CCC(C(=O)NC(C(=O)Nc2ccc3c(c2)OCCO3)C(C)C)CC1 (stereo unspecified)	-	24	-	-	0	0
CCOc1ccc(NC(=S)N2CCc3cc(OC)c(OC)cc3C2COc2ccc3c(C)cc(=O)oc3c2)cc1 (stereo unspecified)	-	50	-	-	-	0
CC(=O)Nc1ccc(NC(=O)Cn2cnc3c(nnn3Cc3ccc(F)cc3)c2=O)cc1	0	0	0	0	0	-
O=C(NCc1ccc2c(c1)OCO2)c1nnc(Cc2ccc(Cl)cc2)o1	0	27	0	0	0	0
SMILES	RAD52 anneal inh	dFosB act-1	AF4-AF9 inh	S100A4 inh HTS	RAD54 inh	dFosB act-2
O=C1COc2ccc(C(=O)CSc3nc4ccccc4c(=O)n3-c3ccc(Cl)c(Cl)c3)cc2N1	0	56	0	0	-	0
O=C(Nc1ccccc1)Nc1snnc1C(=O)Nc1cccc(O)c1	0	57	0	0	-	0
O=C(CN1C(=O)c2ccccc2C1=O)NCC(=O)OCC(=O)c1ccc(Br)cc1	-	46	-	-	-	0
N#C/C(=C\c1cn(Cc2cccc(F)c2)c2ccccc12)C(=O)NCc1ccco1	0	37	0	0	-	0
Cc1ccc(C(=O)NCCc2nnc3ccc(NCc4ccc5c(c4)OCO5)nn23)cc1	0	51	0	0	0	0
Cc1ccc(S(=O)(=O)Nc2cccc3c2O[C@H](CN(C)Cc2ccncc2)[C@H](C)CN([C@H](C)CO)C3=O)cc1	0	-	0	0	0	-
CCC(=O)NCc1csc(-c2cccs2)n1	0	0	0	0	-	-
CCCNc1c(NS(=O)(=O)c2ccc3c(c2)CCCC3)c(=O)oc2ccccc12	-	59.7	-	-	0	0
C#CCn1c(=NC(=O)c2ccc(S(=O)(=O)N3CCc4ccccc4C3)cc2)sc2cc(S(N)(=O)=O)ccc21	-	51	-	-	0	0
COc1ccc(NC(=O)c2ccc3c(=O)n(-c4ccc(OC)cc4OC)c(=S)[nH]c3c2)c(OC)c1	0	0	0	0	-	-
COc1ccc(/C(C)=N/NC(=O)c2nnn(-c3nonc3N)c2-c2ccccc2)cc1	0	29.7	0	0	0	0
O=C(NCCc1nc2ccccc2[nH]1)/C(=C/c1ccc2c(c1)OCO2)NC(=O)c1ccc(Cl)cc1Cl	-	20	-	-	-	0
CCOc1ccc(NC(=O)c2cn(-c3ccc(OCC)cc3)c(=O)c3cc(OC)c(OC)cc23)cc1	-	20	-	-	-	0
O=C(Cn1cnc2ccccc2c1=O)Nc1nnc(SCc2ccc(Cl)cc2)s1	0	25	0	0	0	0
COc1ccc(Cl)cc1N1C(=O)CC(Sc2ccccc2N)C1=O (stereo unspecified)	0	38	0	0	0	0
O=C(NCc1csc(-c2cccs2)n1)Nc1cccc(Cl)c1	0	66	-	0	-	0
COCCCNc1nc2cc(OC)c(OC)cc2c2nc(-c3ccccc3)nn12	0	0	0	0	0	-
COc1ccccc1/C=C/C(=O)NC(=S)Nc1ccc(S(=O)(=O)N(C)c2ccccc2)cc1	-	23.8	-	-	0	0
C/C=C/c1ccc([C@H]2[C@@H](CO)N(C(C)=O)C23CN(C(=O)c2ccc(F)cc2)C3)cc1	0	-	0	0	-	-
CC(C)Oc1ccc(CNC(=O)Cn2c(=O)c3cccn3c3cccnc32)cc1	0	30	0	0	0	0
COc1cccc(-c2cnc3c(c2)C(=O)N([C@H](C)CO)C[C@H](C)[C@H](CN(C)C(=O)CN(C)C)O3)c1	0	-	0	0	0	-
CN(C)S(=O)(=O)c1ccc(C(=O)OCC(=O)c2ccc3c(c2)NC(=O)CO3)cc1	0	27	0	0	0	0
CO[C@@H]1CN(C)C(=O)c2cc(NC(=O)C3CCCC3)ccc2OC[C@@H](C)NC[C@@H]1C	0	-	0	0	0	-
O=C(Nc1cccnc1)c1cc(-c2ccc(Cl)cc2)on1	0	0	?	0	-	-

Screening results as filed in PubChem.
